Compound activity as filed in PubChem.
CHO parental Ca – counter-screen: ATP calcium response change in parental CHO cells. inhibition, % at 5.6 µM. 330,000 compounds, 0.63% hits. parental CHO-K1, ATP-induced calcium, Fluo-8 fluorescence. AID 463079;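 active means inhibition above that plate's mean sample inhibition plus 3 SD, cut at about 26% in these data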;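 further: 0% = ATP-challenged DMSO wells and 100% = DMSO wells without ATP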
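Test system: untransfected parental CHO cell line. Compound: one dose, 5.6 µM nominal. Detection: intracellular calcium via Fluo-8 no-wash fluorescent dye. Measure: % inhibition. Benchmarks: ATP-challenged DMSO wells low, unchallenged DMSO wells high.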
OX1R antag-1 – antagonists of human orexin 1 receptor (OX1R); O43613; OX1R-expressing cells, FRET antagonist read-out; inhibition, % at 6.6 µM; 330,000 compounds, 1.8% hits; AID 485270; in the data active means inhibition mostly above about 38%, no sharp cut-off; inactive means mostly below about 40%;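 further: 0% = agonist challenge alone and 100% = reference antagonist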
Target sequence (O43613 whole entry, looked up): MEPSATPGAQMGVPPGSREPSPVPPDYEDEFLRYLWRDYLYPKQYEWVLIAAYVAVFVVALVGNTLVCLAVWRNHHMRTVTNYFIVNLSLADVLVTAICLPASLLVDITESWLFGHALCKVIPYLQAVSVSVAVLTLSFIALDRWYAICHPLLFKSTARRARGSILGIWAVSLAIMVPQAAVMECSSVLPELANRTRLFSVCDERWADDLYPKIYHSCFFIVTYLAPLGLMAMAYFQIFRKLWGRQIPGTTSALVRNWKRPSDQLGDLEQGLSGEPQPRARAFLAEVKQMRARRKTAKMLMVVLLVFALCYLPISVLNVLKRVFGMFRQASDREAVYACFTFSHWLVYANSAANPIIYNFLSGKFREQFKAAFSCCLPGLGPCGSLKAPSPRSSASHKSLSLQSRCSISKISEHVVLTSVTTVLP
OX1R antag-2 – antagonists of human orexin 1 receptor. inhibition, % at 5 µM. CHO/OX1R cells, Fluo-8 calcium fluorescence, orexin A. 330,000 compounds, 0.43% hits. AID 434989. O43613;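 active means inhibition above its plate's threshold, mean inhibition of all tested compounds on the plate plus 3 SD, cut at about 37% in these data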;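 further: 0% = orexin A challenge wells and 100% = SB-334867-A antagonist wells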
M1 ag parental – counter-screen for M1 agonists: effect in parental CHO-K1 cells | 360,000 compounds, 0.48% hits | Fluo-8 calcium fluorescence; scaled to maximal ATP response, vehicle zero | AID 602248 | activation, % at 3 µM; in the data active means activation above about 15%;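 further: untransfected CHO-K1 host cells lacking M1 receptor as counterscreen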
M1 PAM parental – M1 PAM counterscreen hit in parental CHO-K1 cells; AID 602247; ATP EC20, Fluo-8 calcium fluorescence; 0% at ATP EC20, 100% at ATP max; activation, % at 3 µM; 360,000 compounds, 0.02% hits;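 active means activation above the run cutoff, the mean activation of all test compounds plus 3 SD, cut at about 40% in these data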;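 further: peak over basal fluorescence ratio in a 140 s read after ATP addition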
CHO-K1 Ca antag – M1 antagonist counterscreen hit in parental CHO-K1 cells | ATP-induced calcium, Fluo-8 fluorescence | inhibition, % at 3 µM | 360,000 compounds, 0.6% hits | AID 602250;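 active means inhibition above a per-plate cutoff, the plate's mean sample inhibition plus 3 SD, cut at about 24% in these data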;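 further: 0% = DMSO plus EC80 ATP and 100% = DMSO alone without ATP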
Active calls of the source: *; x = no result shown. Compounds with a hit are over-represented: about 2.9% of the library has one in this group of screens.

SMILES | CHO parental Ca | OX1R antag-1 | OX1R antag-2 | M1 ag parental | M1 PAM parental | CHO-K1 Ca antag
CCn1c(SCc2cccc(F)c2)nnc1-c1ccncc1 | x | x | x | 0.7 | 6.7 | -8.0
Cc1ccc(NS(=O)(=O)c2ccc(-n3cccn3)cc2)nc1 | -17.9 | 9.4 | -18.9 | 1.6 | 11.9 | 31.1*
Cc1cc(O)c(-c2cc(C(=O)NCCc3ccc(S(N)(=O)=O)cc3)[nH]n2)cc1C | -5.8 | 7.1 | -17.2 | 0.3 | 9.1 | -1.1
CCNc1nc2c(c(=O)n(C)c(=O)n2C)n1Cc1ccc(Cl)cc1 | 36.3* | 16.3 | -12.5 | 5.3 | -4.8 | 13.1
S=c1nc2[nH]c3ccccc3c2n[nH]1 | x | x | x | 0.5 | 12.8 | -3.0
COc1ccccc1-c1cc2nc(C)cc(C)n2n1 | -26.4 | 62.2* | 10.5 | -0.1 | 1.2 | -2.9
COc1ccc(N=Nc2c(C)[nH][nH]c2=O)cc1 | -7.4 | 57.1* | -12.2 | 0.4 | 27.9 | 1.1
COCc1ccc(C(=O)N2CCCCC2C(=O)Nc2ccc(-n3nc(C)cc3C)cc2)o1 (centres undefined) | -14.9 | 0.4 | -21.6 | 2.5 | -16.5 | 2.4
Cc1ccc(NC(=O)CCc2nc3ccccc3c(=O)[nH]2)cc1S(=O)(=O)N1CCOCC1 | -15.7 | 17.5 | 0.1 | 0.0 | -15.7 | 12.9
O=C(NC1CCCC1)C(NS(=O)(=O)c1cccc2nsnc12)c1ccccc1 (centres undefined) | -21.7 | 53.2* | -28.0 | -0.3 | 4.1 | -4.9
CC(=O)Nc1ccc(NC(=O)C(NS(=O)(=O)c2cccc3nsnc23)C(C)C)cc1 (centres undefined) | -11.9 | 55.9* | -24.6 | -0.2 | 5.9 | -1.4
CC(C)COC(=O)N(C)C[C@H]1OCc2cnnn2CCCC(=O)N([C@@H](C)CO)C[C@H]1C | x | x | x | 0.3 | 15.8 | -14.6
O=C1c2ccc([N+](=O)[O-])cc2C(=O)N1CNc1ccccn1 | 13.5 | 61.3* | -5.7 | 0.1 | -0.8 | 10.2
O=C(CN1C2CCCC1CC(NC(=O)C1CCCCC1)C2)Nc1ccccc1C(F)(F)F (centres undefined) | -5.8 | 42.0* | 1.5 | 0.6 | 1.2 | -11.2
O=C(COc1coc(CN2CCCc3ccccc32)cc1=O)Nc1ccc([N+](=O)[O-])cc1 | -17.4 | 45.6 | -8.5 | 0.3 | -8.7 | 4.0
CCOC(=O)N1CCC(NC(=O)C2CCN(Cc3nc(-c4ccc(CC)cc4)oc3C)CC2)CC1 | x | x | x | 0.0 | 11.8 | 2.3
Cc1ccc(NS(=O)(=O)c2ccc3c(c2)CCN3C(=O)CCC(=O)O)cc1Cl | 2.9 | 3.6 | 1.5 | 1.8 | 7.1 | -15.8
O=C(COc1ccc2ccccc2c1)N1CCNCC1 | -7.2 | 6.7 | -14.8 | 0.1 | 23.4 | -22.9
COc1ccc(CN2CC[C@@H]3CN(C(C)=O)[C@H](c4ccccc4Br)C[C@@H]32)cc1 | x | x | x | 0.3 | 15.4 | 3.7
CC(C)/C=C1\CC/C(=C\c2ccc(N(C)C)cc2)C1=O | 53.1* | 11.5 | 65.6* | 29.0* | 6.0 | 29.2*
Cc1c(N=CN2CCOCC2)c(=O)n(C)c(=O)n1C | -1.0 | 16.3 | -19.1 | 16.8* | 3.4 | 1.4
C/C(=C\c1ccccc1)C(=O)Nc1ccc(Cl)cn1 | -9.4 | 0.4 | -23.8 | 1.1 | 17.7 | -7.4
O=[N+]([O-])c1cc(Cl)cc(C2=NCCN2)c1 | -4.6 | 60.9* | -7.0 | 0.4 | 18.9 | -14.6
COC(=O)c1ccc(OC(=O)CS(=O)c2ccccc2[N+](=O)[O-])cc1 (centres undefined) | -11.5 | 62.7* | -15.4 | 0.4 | -2.4 | -4.2
COc1cc(/C=C/C(=O)/C=C(O)/C=C/c2ccc(O)c(OC)c2)ccc1O | 30.6 | 2.5 | 40.9 | 10.1 | 0.4 | 18.9
SMILES | CHO parental Ca | OX1R antag-1 | OX1R antag-2 | M1 ag parental | M1 PAM parental | CHO-K1 Ca antag
CC(=O)Nc1ccc(N/C(=N\S(=O)(=O)c2ccccc2)c2ccccc2)cc1 | -12.7 | 14.2 | -8.7 | 0.6 | -4.4 | -2.6
CC(=O)c1ccc(-c2ccc(C(=O)N(C)c3c(N)n(Cc4ccccc4)c(=O)[nH]c3=O)o2)cc1 | -13.8 | 26.9 | -13.2 | 1.7 | -6.9 | 1.9
O=[N+]([O-])c1ccc(O)c(/C=N/n2cnc3ccccc32)c1 | -8.3 | 47.9* | 18.6 | 3.8 | 9.1 | -2.3
O=C(Nc1ccccc1-c1nnc(SCc2ccc(Cl)cc2)o1)c1ccccc1 | -10.0 | 9.8 | -13.8 | 0.4 | 12.5 | -9.6
COC(=O)/C(=C(/F)Sc1cc(C)c(O)c(C)c1)C(F)(F)F | 33.0* | 17.6 | 13.2 | 0.2 | 19.9 | -3.5
CN1CCN(S(=O)(=O)c2ccc(NC(=O)c3ccc([N+](=O)[O-])cc3)cc2)CC1 | -17.3 | 44.4* | -17.9 | 0.1 | -9.4 | 4.6
CN(CC(=O)Nc1cc(S(=O)(=O)N2CCCC2)ccc1Cl)Cc1nc2ccccc2c(=O)[nH]1 | x | x | x | 2.1 | -5.5 | -7.8
CC(C)C(=O)N(c1ccc2oc(=O)sc2c1)S(=O)(=O)c1cccs1 | -5.6 | 16.1 | -1.9 | 0.4 | 9.9 | -3.1
CCN(C(=O)COC(=O)CNS(=O)(=O)c1ccc(SC)c([N+](=O)[O-])c1)C1CCCCC1 | -18.2 | 52.5* | -15.3 | 3.7 | 3.0 | -9.5
O=C(NCc1ccccc1)C1CCCN(S(=O)(=O)c2cccc3nonc23)C1 (centres undefined) | -9.6 | 54.6 | -29.7 | 3.6 | -3.0 | 6.1
O=[N+]([O-])c1ccc(S(=O)(=O)N2CCN(Cc3c[nH]c4ccccc34)CC2)cc1 | -5.0 | 48.6* | -25.5 | 0.4 | -7.7 | 12.1
CCCCNc1c(-c2ccc(OC)c(Sc3ccc(OC)cc3)c2)nc2cnccn12 | -26.8 | 14.2 | 0.2 | 1.6 | -11.5 | 3.5
CCN(CC)C(=O)Cn1c(C)c(/C=C/c2cc[n+](C)cc2)c2ccccc21 | -16.2 | 71.9* | -1.0 | 2.9 | 10.3 | -4.5
CCN1C(=O)c2ccccc2S(=O)c2ccc(C(=O)N3CCOCC3)cc21 (centres undefined) | 7.1 | 8.3 | -7.8 | 18.2* | 6.8 | -0.4
Cn1cccc1/C=C1\SC(=Nc2cccc(O)c2)NC1=O | -7.3 | 41.8* | -15.4 | 2.9 | 16.5 | -14.6
CN(N)c1nc(C(F)(F)F)nc2ccccc12 | -15.5 | 16.4 | -42.3 | -0.2 | -14.0 | 20.1
Cc1cccc(C(=O)O/N=C2/CC3CCC2(C)C3(C)C)c1 (centres undefined) | 30.7* | 12.6 | -36.6 | -0.2 | 11.6 | -5.5
COc1ccc(C(NC(=O)C2CCN(CCOc3ccc(Cl)cc3)CC2)c2cccs2)cc1 (centres undefined) | x | x | x | 5.2 | -1.6 | 14.5
Cc1ccc(N2CC(C(=O)Nc3ccccc3OC(F)F)CC2=O)cc1 (centres undefined) | -7.9 | 4.4 | -6.8 | -0.1 | -13.4 | -1.8
COC(=O)CC1(C(=O)OC)Nc2cc(Cl)c(Cl)cc2S(=O)(=O)N1O (centres undefined) | x | x | x | 1.1 | 3.3 | 3.5
O=S(=O)(c1ccc(Cl)cc1)N1CCN(C2CCN(Cc3ccccc3)CC2)CC1 | -13.9 | 9.3 | -34.2 | 0.2 | -6.0 | 9.2
Cc1cccc(C(=O)NC(=S)NNC(=O)c2cccs2)c1 | -8.1 | 5.1 | -4.3 | 15.4* | -9.7 | 3.6
Cc1nn(C(=O)CCCC(=O)NCc2ccccc2)c2ccccc12 | -17.1 | 6.3 | -9.7 | 0.5 | 7.6 | -2.0
Cc1ccc(S(=O)(=O)Nc2ccc(NC(=O)c3c(F)c(F)c(F)c(F)c3F)cc2)cc1 | 43.8* | -6.0 | 69.1* | 14.6 | 15.3 | -6.7
